High-throughput results: PubChem, The Scripps Research Institute Molecular Screening Center
Shown are actives, neighbours in structure and some others; about 1.7% of the full set was active somewhere.
CHRM5 antagonist: human M5 muscarinic receptor antagonists, primary screen, CHO cells, Fluo-8 calcium fluorescence | actives 0.59% (n = 360,000) | inhibition, % at 3 µM | CHO-hM5 cells, ACh EC80 | AID 624040, 2012 | Muscarinic acetylcholine receptor M5 (Homo sapiens), P08912;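 active = inhibition above a per-plate cutoff, the mean of that plate's test compounds plus 3 SD, cut at about 27% in these data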;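 note: 0% = acetylcholine EC80 with DMSO and 100% = DMSO without agonist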
Target sequence (P08912 whole entry, looked up): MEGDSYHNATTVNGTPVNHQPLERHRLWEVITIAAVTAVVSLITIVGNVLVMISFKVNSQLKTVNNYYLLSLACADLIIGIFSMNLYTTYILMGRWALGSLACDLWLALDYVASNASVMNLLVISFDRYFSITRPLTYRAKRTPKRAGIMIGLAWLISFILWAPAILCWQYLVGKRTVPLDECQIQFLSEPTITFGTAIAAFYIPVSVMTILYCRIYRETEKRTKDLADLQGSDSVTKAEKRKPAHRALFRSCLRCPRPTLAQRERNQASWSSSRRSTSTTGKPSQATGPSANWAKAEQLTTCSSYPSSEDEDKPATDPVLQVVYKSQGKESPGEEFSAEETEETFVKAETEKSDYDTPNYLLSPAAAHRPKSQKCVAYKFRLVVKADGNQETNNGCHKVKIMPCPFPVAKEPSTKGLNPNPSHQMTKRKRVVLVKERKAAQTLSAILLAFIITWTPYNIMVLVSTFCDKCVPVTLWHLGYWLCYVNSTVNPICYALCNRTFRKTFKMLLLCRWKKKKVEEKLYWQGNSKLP
CHRM5 agonist: human M5 muscarinic receptor agonists, primary screen, CHO-K1 cells, Fluo-8 calcium fluorescence. Muscarinic acetylcholine receptor M5 (Homo sapiens), P08912. actives 0.19% (n = 360,000). activation, % at 3 µM. CHO-K1 hM5 cells; 0% DMSO wells, 100% maximal acetylcholine response;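 active = activation above the run's mean over test compounds plus 3 SD, cut at about 23% in these data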;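 note: signal is peak over basal fluorescence ratio across the kinetic read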
CHO-K1 Ca PAM: nonselective calcium activators in parental CHO-K1 cells, primary screen, counter-screen for M1 PAM project, cell-based, Fluo-8 calcium fluorescence, full deck, 1536-well; ATP EC20; 0% at ATP EC20, 100% at ATP max; activation, % at 3 µM; actives 0.02% (n = 360,000);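 active = activation above the run cutoff, the mean activation of all test compounds plus 3 SD, cut at about 40% in these data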;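 note: peak over basal fluorescence ratio in a 140 s read after ATP addition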
CHRM5 PAM: human M5 muscarinic receptor positive allosteric modulators, primary screen, CHO-K1 cells, Fluo-8 calcium fluorescence; Muscarinic acetylcholine receptor M5 (Homo sapiens), P08912; CHO-K1 hM5, ACh EC20 PAM; 0% = ACh EC20, 100% = ACh EC100; activation, % at 3 µM; actives 0.3% (n = 360,000);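 active = activation above the run cutoff, the mean activation of all test compounds plus 3 SD, cut at about 18% in these data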
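Test system: CHO-K1 hM5 cells / Doses: single-point, 3 µM nominal / Times: Post-acetylcholine fluorescence recording 140 s / Technique: Fluo-8 calcium fluorescence / Measure: Max/basal fluorescence ratio as % of EC20–EC100 ACh window / Benchmarks: low control EC20 acetylcholine (0%), high control EC100 acetylcholine (100%) / Replicates: one well per compound, no replicates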
CHO-K1 Ca antag: counter-screen for M1 antagonists: effect in parental CHO-K1 cells; inhibition, % at 3 µM; actives 0.6% (n = 360,000); AID 602250; ATP-induced calcium, Fluo-8 fluorescence;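 active = inhibition above a per-plate cutoff, the plate's mean sample inhibition plus 3 SD, cut at about 24% in these data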;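 note: 0% = DMSO plus EC80 ATP and 100% = DMSO alone without ATP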
M1 ag parental: counter-screen for M1 agonists: effect in parental CHO-K1 cells | actives 0.48% (n = 360,000) | Fluo-8 calcium fluorescence; scaled to maximal ATP response, vehicle zero | AID 602248, 2012 | activation, % at 3 µM; in the data active = activation above about 15%;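 note: untransfected CHO-K1 host cells lacking M1 receptor as counterscreen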
Active calls of the source: *; . = not tested or not shown.

SMILES	CHRM5 antagonist	CHRM5 agonist	CHO-K1 Ca PAM	CHRM5 PAM	CHO-K1 Ca antag	M1 ag parental
CCCCNC(=O)c1cc(-c2ccccc2)sc1N	-15.1	7.3	.	21.0*	.	.
COc1ccc(Nc2c(CCc3ccccc3)nc3nc(C)cc(C)n23)cc1	0.7	5.5	-4.2	7.4	-11.1	-1.0
COC(=O)c1ccc2cc(F)cc(C)c2n1	2.5	1.6	-5.2	3.8	-13.2	-0.1
COc1cc(/C=C/C(=O)O)cc(S(=O)(=O)NCc2ccco2)c1OC	5.3	-0.6	15.1	6.8	-5.8	0.6
Cn1c(=O)oc2cc(S(=O)(=O)N3CCN(c4ccccc4F)CC3)ccc21	8.1	-3.1	1.2	-6.1	18.9	-0.2
Cc1ccccc1Cn1c(C)nc2ccccc21	25.4	3.0	-24.3	-20.0	28.6*	10.0
CC(C)CCNC(=O)CCc1nnc(Cc2c[nH]c3ccccc23)o1	1.0	-1.7	2.9	-2.6	4.3	0.4
CCC(O)CNC(=O)NC(=C(Cl)Cl)c1ccc(C)c(F)c1 (stereo unspecified)	5.0	0.1	12.0	22.2*	-2.0	9.1
COc1cccc(C2Nc3ccccc3C(=O)N2Cc2ccccc2)c1 (stereo unspecified)	27.6*	-6.1	29.1	28.0*	-3.4	3.8
Cc1cccc(CS(=O)(=O)Cc2ccc(C(=O)NCc3cccs3)o2)c1	5.6	2.1	5.2	-2.1	1.7	27.5*
Cn1c(CCN2CCOCC2)nc2cc(NC(=O)COc3ccccc3)ccc21	-5.4	-0.6	-2.0	1.3	25.7*	0.1
CCOC(=O)NC(=O)C(=CNc1ccccc1OC)C(=O)NC(=O)OCC	4.8	-2.7	21.0	3.3	0.4	0.7
CCCNS(=O)(=O)c1cc2c(cc1Br)CCN2C(=O)CC	4.1	0.5	18.5	22.6*	-7.5	0.9
Cc1ccc(NC(=O)Cn2nnc(C(=O)NCc3ccc4c(c3)OCO4)c2N)cc1	-17.8	1.3	-1.6	18.1*	-7.0	0.5
O=C(O)c1ccc(NC(=O)C2CC=CCC2C(=O)O)cc1 (stereo unspecified)	-4.3	-1.4	13.9	1.8	-5.3	0.2
COc1ccc(C(C[N+](=O)[O-])c2c(C)[nH]c3ccccc23)cc1OC (stereo unspecified)	0.5	-1.8	12.5	18.7*	6.8	1.7
Cc1cc(C(=O)NCCc2ccc(S(N)(=O)=O)cc2)no1	3.3	3.8	18.8	18.3*	-18.7	1.4
COc1ccccc1C(c1c(N)n(C)c(=O)n(C)c1=O)C(C)[N+](=O)[O-] (stereo unspecified)	27.9*	-8.0	4.3	-15.5	-2.4	0.2
CCOC(=O)c1cc(N2CCCCC2)nc2ccccc12	27.6*	-2.7	-11.1	-7.8	1.5	-0.2
Cc1ccc2c(c1)nnn2C1CCN(S(=O)(=O)c2ccc(C(=O)O)cc2)CC1	5.7	-1.0	12.4	-8.8	-11.6	3.0
Cc1cnc(CNC(=O)c2ccc(OC3CCN(C(=O)C4CC4)CC3)cc2)cn1	0.1	16.9	-2.0	23.2*	6.5	-0.2
O=C(CCC1CCN(Cc2nccs2)CC1)Nc1ccccc1	28.7*	-0.9	18.3	-8.6	-10.4	1.1
O=C1NC(=O)C(CC(=O)N(Cc2ccco2)C2(C(=O)NC3CCCCC3)CCCCC2)N1 (stereo unspecified)	-2.7	-2.5	17.0	-3.6	-11.7	0.5
NC(=O)C1CCN(c2ccc(S(=O)(=O)N3CCC(Cc4ccccc4)CC3)cn2)CC1	5.2	5.2	7.9	0.4	4.8	19.3*
Cc1ccc(-c2nc(C=Nc3ccccc3)c(O)o2)cc1	-13.8	-6.9	12.0	-1.8	-18.2	0.7
SMILES	CHRM5 antagonist	CHRM5 agonist	CHO-K1 Ca PAM	CHRM5 PAM	CHO-K1 Ca antag	M1 ag parental
Cc1ccc(S(=O)(=O)N(C)c2ccc(OCC(=O)Nc3nc4ccccc4s3)cc2)cc1	31.2*	-0.3	-4.6	-15.7	16.7	5.5
c1ccc(CCn2c(SCc3ccccc3)nnc2-c2ccncc2)cc1	5.9	-9.1	7.1	-2.7	-0.9	0.7
c1ccc(-c2nnc3n2CCCC3)cc1	-6.1	-0.4	22.9	5.6	-7.0	0.3
O=C(NCc1ccc(F)cc1)c1ccc(CS(=O)Cc2ccccc2Cl)o1 (stereo unspecified)	8.6	-0.5	9.8	1.6	9.3	4.6
C[C@@H]1CN([C@H](C)CO)C(=O)CCCn2nncc2CO[C@H]1CN(C)Cc1ccncc1	-2.0	0.2	14.4	5.1	-9.0	0.6
Fc1cc(F)nc(NCc2ccccc2)n1	6.2	-3.9	6.9	0.9	-12.4	0.4
Cc1noc(C)c1CSCC(=O)N1CCN(c2ccc([N+](=O)[O-])cc2)CC1	28.6*	2.1	-6.0	-24.7	10.7	8.4
CCOc1ccc(NS(=O)(=O)c2ccc(C(=O)NCC(c3cccs3)N3CCOCC3)cc2)cc1 (stereo unspecified)	5.2	49.9*	0.1	-5.5	-0.7	24.7*
O=c1cc(O)c2c(=O)n(-c3ccccc3)c3c(c2o1)CCCCCC3	5.6	0.6	-11.7	-4.0	23.7*	-0.2
CCCN1C(=O)C2(OCCO2)c2cc(Cl)ccc21	10.8	-7.8	12.2	0.8	-4.4	0.1
O=S(=O)(NCCCN1CCOCC1)c1ccc2c(c1)OCCO2	-3.8	1.9	23.9	22.1*	-5.9	2.0
CCCc1cc(=O)oc2cc(C)cc(OCC(=O)NC(Cc3ccc(Cl)cc3)C(=O)O)c12 (stereo unspecified)	6.0	1.5	13.2	-1.4	-6.4	-0.1
CCCCCCNS(=O)(=O)c1ccc(OC)c(OC)c1	-0.1	0.5	-5.7	0.6	10.8	0.8
CCC(=O)c1ccc(OCC(=O)Nc2cccc(S(=O)(=O)N(C)c3ccccc3)c2)cc1	33.6*	0.8	-12.5	-40.6	7.7	17.4*
CN(C)CCCCOc1ccccc1-c1ccccc1	8.5	-7.4	-7.4	-11.7	23.8*	-0.4
Cn1c(CN2CCOCC2)nc2cc(NC(=O)COc3ccccc3)ccc21	3.0	4.7	13.1	-3.2	-11.7	2.2
OC[C@@H]1CN(Cc2ccc(-c3ccccc3)cc2)C[C@H](n2cnc3c(NC4CCC4)ncnc32)O1	29.4*	5.3	-11.4	-14.2	23.2	10.8
Cc1cc(C)nc(/N=C(\N)Nc2cccc(OCc3ccccc3)c2)n1	29.1*	38.9*	-29.9	-31.8	21.7	46.5*
